How the values were obtained:
[1] = molecular target: T1, hABCG2 (Homo sapiens, UniProt Q9UNQ0); assay type: cell-based; conditions: empty vector-transfected HEK293; 5 μM Aβ1-40; Hoechst 33342; data not shown
T1 sequence (Q9UNQ0 1-655): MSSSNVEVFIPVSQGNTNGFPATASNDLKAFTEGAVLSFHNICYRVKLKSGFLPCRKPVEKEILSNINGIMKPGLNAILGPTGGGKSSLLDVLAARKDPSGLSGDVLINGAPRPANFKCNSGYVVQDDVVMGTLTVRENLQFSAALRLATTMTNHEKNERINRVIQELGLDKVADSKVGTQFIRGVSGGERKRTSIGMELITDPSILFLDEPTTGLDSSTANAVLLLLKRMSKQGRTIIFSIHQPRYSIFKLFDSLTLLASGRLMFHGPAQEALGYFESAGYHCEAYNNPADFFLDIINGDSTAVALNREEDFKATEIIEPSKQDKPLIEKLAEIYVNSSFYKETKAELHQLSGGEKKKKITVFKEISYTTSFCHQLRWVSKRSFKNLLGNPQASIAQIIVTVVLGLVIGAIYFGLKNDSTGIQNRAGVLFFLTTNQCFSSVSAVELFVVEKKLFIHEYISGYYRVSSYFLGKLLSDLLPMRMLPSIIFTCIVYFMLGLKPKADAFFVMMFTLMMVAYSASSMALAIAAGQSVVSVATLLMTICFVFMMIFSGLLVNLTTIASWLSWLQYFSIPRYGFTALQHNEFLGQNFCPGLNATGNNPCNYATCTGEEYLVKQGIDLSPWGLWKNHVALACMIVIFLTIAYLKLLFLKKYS

[2] = molecular target: T2, Abcg2 (Mus musculus, UniProt Q7TMS5); assay type: in vivo
T2 sequence (Q7TMS5 1-657): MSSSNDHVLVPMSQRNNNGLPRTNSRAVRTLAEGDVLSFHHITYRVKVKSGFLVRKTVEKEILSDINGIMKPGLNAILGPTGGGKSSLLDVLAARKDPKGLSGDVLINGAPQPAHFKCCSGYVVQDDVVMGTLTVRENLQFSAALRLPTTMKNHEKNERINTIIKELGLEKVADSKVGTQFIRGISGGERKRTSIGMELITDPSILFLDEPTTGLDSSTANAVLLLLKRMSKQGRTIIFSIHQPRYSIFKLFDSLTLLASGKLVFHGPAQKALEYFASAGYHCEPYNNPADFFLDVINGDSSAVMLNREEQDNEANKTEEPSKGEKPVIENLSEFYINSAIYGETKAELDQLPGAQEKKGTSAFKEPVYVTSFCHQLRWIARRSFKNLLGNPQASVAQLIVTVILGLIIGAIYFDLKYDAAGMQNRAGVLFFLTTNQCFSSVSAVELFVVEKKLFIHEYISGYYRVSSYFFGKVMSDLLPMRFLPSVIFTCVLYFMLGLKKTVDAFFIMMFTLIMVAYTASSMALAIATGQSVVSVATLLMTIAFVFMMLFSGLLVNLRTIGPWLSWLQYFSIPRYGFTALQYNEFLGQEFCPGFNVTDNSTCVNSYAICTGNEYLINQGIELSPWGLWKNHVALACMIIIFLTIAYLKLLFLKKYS
How it was run: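 Peptides were Cy5.5-labeled via NHS ester kit. Adult KO/wt pairs were matched for age, sex and weight and shaved under isoflurane. Pairs received equal labeled peptide (65 or 200 μg) by tail vein. Heads were imaged live (1.5 mm resolution) at 15 min and 2, 4, 6, 8 and/or 24 h. Brains were saline-perfused and scanned ex vivo (1 mm). Excitation: 670 nm pulsed laser diode, 80 MHz, 12 ps.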

[3] = system: ABCG2 expression in HBEC; test: ABCG2 expression in human brain endothelial cells; assay type: cell-based; conditions: 50 units of either cytokine; data not shown
[4] = molecular target: T2, Abcg2; assay type: in vivo; conditions: after intravenous injection; brain sections stained with 6E10
How it was run: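 Mice received i.v. Cy5.5-labeled Aβ1–40 and underwent optical imaging, then saline perfusion. Brains were OCT-embedded and frozen-sectioned at 10 μm. Sections were immunostained with anti-Aβ 6E10 plus secondary antibody; control sections got secondary antibody only. Vessels were marked with fluorescein-labeled tomato lectin.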

Aβ1-40: Synthetic Aβ1-40 peptide purchased from Biopeptides Co., Inc
effect of Aβ1-40 peptides on drug uptake in empty vector-transfected cells [1]: did not significantly affect | more peptide transported into the brain in the absence of Abcg2 ([2]; Abcg2 KO vs wt mice, i.v. injection of Cy5.5-labeled peptide): 20~37%

TNF-α
ABCG2 expression in HBEC after cytokine [3]: no changes in ABCG2 expression

Cy5.5-labeled Aβ1-40: Synthetic Aβ1-40 labeled with fluorescent dye Cy5.5 using Cy5.5 Mono NHS ester kit
Aβ immunofluorescence in brains of Abcg2 KO mice compared to wt mice [4]: strongly enhanced | brain fluorescence concentration, Abcg2 KO vs wt animals ([2]; 65 μg/mouse i.v., two pairs of mice, data not shown): comparatively higher

IL-1β: pro-inflammatory cytokine
ABCG2 expression in HBEC after cytokine [3]: no changes in ABCG2 expression
